The term inhibition denotes the change of the read-out against control, counted positive when it falls. A word on the Kd: it is the constant that tells how readily two partners part at equilibrium. A low value points to a tighter complex.

The results in this text go back to ChEMBL document CHEMBL4396880, “Development of Small-Molecules Targeting Receptor Activator of Nuclear Factor-κB Ligand (RANKL)-Receptor Activator of Nuclear Factor-κB (RANK) Protein-Protein Interaction by Structure-Based Virtual Screening and Hit Optimization” (J Med Chem, 2019).

In series [1] the target is T1, Tumor necrosis factor ligand superfamily member 11/11A (Mus musculus) (UniProt O35235+O35305). The series can be described thus: Inhibition of RANKL-RANK protein-protein interaction in C57/BL6 mouse bone marrow macrophage assessed as suppression of M-CSF/mRANKL-induced osteoclastogenesis by measuring reduction in TRAP activity at 5 uM measured after 3 days by colorimetric assay relative to control. Put shortly:
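BMMs were incubated with the test compound at 5 μM, together with RANKL (50 ng/mL) and M-CSF (20 ng/mL), for 3 days. Osteoclastogenesis was then read out as tartrate-resistant acid phosphatase (TRAP) activity.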

Series [2] has as its target T2, Tumor necrosis factor ligand superfamily member 11 (Homo sapiens, UniProt O14788).
T2 sequence (O14788 whole entry): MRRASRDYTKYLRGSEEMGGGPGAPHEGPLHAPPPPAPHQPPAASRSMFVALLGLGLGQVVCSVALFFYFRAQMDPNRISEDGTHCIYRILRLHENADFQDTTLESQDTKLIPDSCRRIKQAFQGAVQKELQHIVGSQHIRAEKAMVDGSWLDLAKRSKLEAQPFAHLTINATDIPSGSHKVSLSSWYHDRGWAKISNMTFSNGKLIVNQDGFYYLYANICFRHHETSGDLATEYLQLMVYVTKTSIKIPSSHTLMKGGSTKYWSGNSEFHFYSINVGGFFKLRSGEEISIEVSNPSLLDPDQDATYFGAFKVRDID
The series can be described thus: Binding affinity to human RANKL by surface plasmon resonance analysis. (In general: In SPR one partner is held on a chip, and binding of the other changes the refractive index at the surface.)

The target of series [3] is T3, Tumor necrosis factor ligand superfamily member 11 (Mus musculus, UniProt O35235).
T3 sequence (O35235 whole entry): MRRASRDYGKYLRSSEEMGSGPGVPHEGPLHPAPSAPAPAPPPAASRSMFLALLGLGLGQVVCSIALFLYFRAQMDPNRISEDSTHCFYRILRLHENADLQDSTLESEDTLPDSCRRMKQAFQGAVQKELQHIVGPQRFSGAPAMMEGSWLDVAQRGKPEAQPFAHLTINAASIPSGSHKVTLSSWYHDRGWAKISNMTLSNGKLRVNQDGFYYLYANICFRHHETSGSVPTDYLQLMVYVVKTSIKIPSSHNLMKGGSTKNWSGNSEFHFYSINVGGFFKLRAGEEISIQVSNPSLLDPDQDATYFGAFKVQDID
Briefly: Binding affinity to mouse N-terminal His6-Trx-tagged RANKL ectodomain (157 to 316 residues) expressed in Escherichia coli BL21 (DE3) by isothermal titration calorimetric assay. (In general: In ITC the heat of successive injections is recorded.)

Series [4] addresses T1, Tumor necrosis factor ligand superfamily member 11/11A (Mus musculus). The series can be described thus: Inhibition of RANKL-RANK protein-protein interaction in C57/BL6 mouse bone marrow macrophage assessed as suppression of M-CSF/mRANKL-induced osteoclast differentiation by measuring decrease in nuclei number of F-actin ring formation at 5 uM supplemented with fresh medium containing compounds every 2 days for 5 to 6 days by rhodamine phalloidin/DAPI staining-based microscopic analysis. The series is classed as protein assay.

Series [5] is described as follows: Cytotoxicity against M-CSF-stimulated C57/BL6 mouse bone marrow macrophages assessed as cell viability at 10 uM measured after 2 days by MTT assay (reference value: 100%). It counts as cell-based. The following applies: M-CSF-stimulated bone marrow macrophages (BMDM), read-out: Activity.
The target of series [6] is T1, Tumor necrosis factor ligand superfamily member 11/11A (Mus musculus). Briefly: Inhibition of RANKL-RANK protein-protein interaction in C57/BL6 mouse bone marrow macrophage assessed as suppression of M-CSF/mRANKL-induced osteoclast differentiation by measuring decrease in nuclei size of F-actin ring formation at 5 uM supplemented with fresh medium containing compounds every 2 days for 5 to 6 days by rhodamine phalloidin/DAPI staining-based microscopic analysis. It counts as protein assay.

Series [7] has the same target. Briefly: Inhibition of RANKL-RANK protein-protein interaction in C57/BL6 mouse bone marrow macrophage assessed as suppression of M-CSF/mRANKL-induced osteoclast differentiation by measuring decrease in multinucleated TRAP+ cells supplemented with fresh medium containing compounds every 2 days for 5 to 6 days by TRAP staining-based microscopic analysis. It counts as cell-based. Put shortly: (§1)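 Bone marrow macrophages were exposed to the test compound at the indicated concentrations for 5 days under M-CSF/RANKL stimulation. TRAP-positive multinucleated cells were then counted as the measure of osteoclast formation.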

Series [8] has the same target. Briefly: Inhibition of RANKL-RANK protein-protein interaction in C57/BL6 mouse bone marrow macrophage assessed as suppression of M-CSF/mRANKL-induced osteoclast differentiation by measuring decrease in multinucleated TRAP+ cells at 5 uM supplemented with fresh medium containing compounds every 2 days for 5 to 6 days by TRAP staining-based microscopic analysis. It counts as cell-based. The method in brief:
as §1

Active and inactive are the calls of the source. The rule behind the calls is not given here. Bridge positions count the residues as written; N and C are the ends. Peptide text beside a SMILES is read from it.

T1 sequence (O35305 31-625 partner limits assumed, one chain of several): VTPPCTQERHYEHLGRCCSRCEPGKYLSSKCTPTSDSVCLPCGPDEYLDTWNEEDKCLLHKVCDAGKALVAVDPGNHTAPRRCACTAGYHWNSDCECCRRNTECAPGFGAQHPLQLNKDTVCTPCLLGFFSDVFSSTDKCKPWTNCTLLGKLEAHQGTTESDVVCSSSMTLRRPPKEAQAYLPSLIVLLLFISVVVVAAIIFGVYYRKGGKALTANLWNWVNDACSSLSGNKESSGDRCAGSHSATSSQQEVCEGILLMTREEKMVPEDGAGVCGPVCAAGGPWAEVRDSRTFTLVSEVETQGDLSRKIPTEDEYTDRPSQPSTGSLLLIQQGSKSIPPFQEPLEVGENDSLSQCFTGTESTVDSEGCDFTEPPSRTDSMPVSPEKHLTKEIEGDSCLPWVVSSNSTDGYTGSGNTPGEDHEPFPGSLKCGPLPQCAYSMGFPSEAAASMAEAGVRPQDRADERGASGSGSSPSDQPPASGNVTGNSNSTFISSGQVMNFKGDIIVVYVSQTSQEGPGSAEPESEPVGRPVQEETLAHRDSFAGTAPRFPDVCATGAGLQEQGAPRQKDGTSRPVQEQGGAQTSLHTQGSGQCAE

Regarding `Cc1cccc(C)c1NCC(Cc1c[nH]c2ccccc12)NC(=O)CCc1ccccc1` (centres undefined), in series [1], the inhibition came to 23.1%.

As for `Cc1ccccc1NC(=O)C(Cc1c[nH]c2ccccc12)NC(=O)CCc1ccccc1` (centres undefined), in series [1], the inhibition was found to be 74.2%.

As to `CC[C@H](C)[C@H](NC(=O)[C@H](CC(C)C)NC(=O)[C@H](Cc1ccc(O)cc1)NC(=O)[C@@H]1CSSC[C@H](NC(=O)[C@@H](N)Cc2ccc(O)cc2)C(=O)N[C@@H](CCC(=O)O)C(=O)N[C@@H]([C@@H](C)CC)C(=O)N[C@@H](CCC(=O)O)C(=O)N[C@@H](Cc2ccccc2)C(=O)N1)C(=O)N[C@@H](CCCNC(=N)N)C(=O)O` (H-YCEIEFCYLIR-OH; disulfide 2-7), the Kd in series [2] and in series [3] was 284 µM throughout.

For `N=C(N)NCCC[C@H](NC(=O)[C@H](CCCNC(=N)N)NC(=O)[C@H](Cc1ccc(O)cc1)NC(=O)[C@@H]1CSSC[C@H](NC(=O)[C@@H](N)Cc2ccc(O)cc2)C(=O)N[C@@H](Cc2c[nH]c3ccccc23)C(=O)N[C@@H](CC(N)=O)C(=O)N[C@@H](CO)C(=O)N[C@@H](CC(=O)O)C(=O)N[C@@H](CS)C(=O)N[C@@H](CCC(=O)O)C(=O)N[C@@H](CS)C(=O)N1)C(=O)O` (H-YCWNSDCECCYRR-OH; disulfide 2-10), the Kd in series [2] and in series [3] was 17.3 µM throughout.

With `Cc1cccc(C)c1NC(=O)C(Cc1c[nH]c2cc(F)ccc12)NC(=O)CCc1ccccc1` (racemic), the inhibition entry is “Dose-dependent effect” in series [4]; 89.4% in series [1]; “Dose-dependent effect” in series [6]; “Dose-dependent effect” in series [7]; 100% in series [8]. The compound also came in with a Kd in series [2] of 3.5 µM. The viability at 48 h, 10 µM in series [5] amounted to 103%.

In the case of `Cc1cccc(C)c1NC(=O)C(Cc1c[nH]c2ccccc12)NC(=O)CCc1ccc(Cl)cc1` (racemic), the inhibition entry was “Dose-dependent effect” in series [4]; 89% in series [1]; “Dose-dependent effect” in series [6]; “Dose-dependent effect” in series [7]; 100% in series [8]. In series [2], binding was put at a Kd of 3.1 µM. Besides, in series [5], the viability at 48 h, 10 µM is 102%.

The compound `Cc1cccc(C)c1NC(=O)C(Cc1c[nH]c2ccccc12)NC(=O)CCc1ccccc1` (racemic) [listing 1 of 2 here] had a Kd in series [2] of 2.7 µM. Moreover, in series [5], the viability at 48 h, 10 µM was 110%.

Take `CN(C)c1ccc(NC(=O)C(Cc2c[nH]c3ccccc23)NC(=O)CCc2ccccc2)cc1` (racemic): the inhibition in series [1] was 70.6%.

In the case of `COc1ccc(CCC(=O)NC(Cc2c[nH]c3ccccc23)C(=O)Nc2c(C)cccc2C)cc1` (racemic), the inhibition in series [1] is 16.9%.

With `COc1ccc(NC(=O)C(Cc2c[nH]c3ccccc23)NC(=O)CCc2ccccc2)cc1` (racemic), in series [1], the inhibition amounted to 59%.

In the case of `COc1ccc2[nH]cc(CC(NC(=O)CCc3ccccc3)C(=O)Nc3c(C)cccc3C)c2c1` (racemic), the inhibition in series [1] stood at 84.4%.

Consider `COc1cccc(CCC(=O)NC(Cc2c[nH]c3ccccc23)C(=O)Nc2c(C)cccc2C)c1` (racemic), for which, in series [1], the inhibition is 41.7%.

For the compound `CS(=O)(=O)c1ccc(NC(=O)C(Cc2c[nH]c3ccccc23)NC(=O)CCc2ccccc2)cc1` (racemic), the inhibition in series [1] was 69.9%.

As for `Cc1ccc(NC(=O)C(Cc2c[nH]c3ccccc23)NC(=O)CCc2ccccc2)cc1` (racemic), the inhibition in series [1] was found to be 69.9%.

As for `Cc1cccc(C)c1NC(=O)C(Cc1c[nH]c2ccc(F)cc12)NC(=O)CCc1ccccc1` (racemic), the inhibition in series [1] was 83.9%.

As for `Cc1cccc(C)c1NC(=O)C(Cc1c[nH]c2ccccc12)NC(=O)CCC1CC1` (racemic), the inhibition in series [1] came to 57.4%.

Take `Cc1cccc(C)c1NC(=O)C(Cc1c[nH]c2ccccc12)NC(=O)CCC1CCCC1` (racemic): in series [1], the inhibition came to 14%.

`Cc1cccc(C)c1NC(=O)C(Cc1c[nH]c2ccccc12)NC(=O)CCC1CCCCC1` (racemic): in series [1], the inhibition stood at 35.4%.

Regarding `Cc1cccc(C)c1NC(=O)C(Cc1c[nH]c2ccccc12)NC(=O)CCCCc1ccccc1` (racemic), in series [1], the inhibition was 82%.

Take `Cc1cccc(C)c1NC(=O)C(Cc1c[nH]c2ccccc12)NC(=O)CCCc1ccccc1` (racemic): the inhibition in series [1] came out at 79.3%.

On to `Cc1cccc(C)c1NC(=O)C(Cc1c[nH]c2ccccc12)NC(=O)CCc1ccc(F)cc1` (racemic), for which, in series [1], the inhibition is 33.6%.

Regarding `Cc1cccc(C)c1NC(=O)C(Cc1c[nH]c2ccccc12)NC(=O)CCc1cccc(Cl)c1` (racemic), the inhibition in series [1] amounted to 69.5%.

Consider `Cc1cccc(C)c1NC(=O)C(Cc1c[nH]c2ccccc12)NC(=O)CCc1cccc(F)c1` (racemic), for which the inhibition in series [1] stood at 56.8%.

Take `Cc1cccc(C)c1NC(=O)C(Cc1c[nH]c2ccccc12)NC(=O)CCc1ccccc1` (racemic) [listing 2 of 2 here]: the inhibition result was “Dose-dependent effect” in series [4]; 90.3% in series [1]; “Dose-dependent effect” in series [6]; “Dose-dependent effect” in series [7]; 100% in series [8].

For the compound `Cc1cccc(C)c1NC(=O)C(Cc1c[nH]c2ccccc12)NC(=O)CCc1cccnc1` (racemic), the inhibition in series [1] amounted to 66.5%.

For the compound `Cc1cccc(C)c1NC(=O)C(Cc1c[nH]c2ccccc12)NC(=O)CCc1cccs1` (racemic), the inhibition in series [1] was found to be 65.4%.

Consider `Cc1cccc(C)c1NC(=O)C(Cc1c[nH]c2ccccc12)NC(=O)CCc1ccncc1` (racemic), for which the inhibition in series [1] came out at 41.4%.

As for `Cc1cccc(C)c1NC(=O)C(Cc1c[nH]c2ccccc12)NC(=O)CCc1ccsc1` (racemic), the inhibition in series [1] amounted to 52.2%.

On to `Cc1cccc(C)c1NC(=O)C(Cc1c[nH]c2ccccc12)NC(=O)CCc1nccs1` (racemic), for which the inhibition in series [1] turned out to be 86.3%.

With `Cc1cccc(C)c1NC(=O)C(Cc1c[nH]c2ccccc12)NC(=O)Cc1ccccc1` (racemic), in series [1], the inhibition was 52.1%.

In the case of `Cc1cccc(C)c1NC(=O)C(Cc1c[nH]c2ccccc12)NCCCCCc1ccccc1` (racemic), the inhibition in series [1] turned out to be 87.2%.

For `Cc1cccc(C)c1NC(=O)C(Cc1c[nH]c2ccccc12)NCCCCc1ccccc1` (racemic), the inhibition in series [1] turned out to be 83.3%.

For the compound `Cc1cccc(C)c1NC(=O)C(Cc1c[nH]c2ccccc12)NCCc1ccccc1` (racemic), the inhibition in series [1] was found to be 76.5%.

As for `O=C(CCc1ccccc1)NC(Cc1c[nH]c2ccccc12)C(=O)Nc1ccc(C(F)(F)F)cc1` (racemic), the inhibition in series [1] turned out to be 72%.

Consider `O=C(CCc1ccccc1)NC(Cc1c[nH]c2ccccc12)C(=O)Nc1ccc(F)cc1` (racemic), for which the inhibition in series [1] was 70.3%.

For `O=C(CCc1ccccc1)NC(Cc1c[nH]c2ccccc12)C(=O)Nc1ccc(N2CCOCC2)cc1` (racemic), the inhibition in series [1] was 64.8%.

Take `O=C(CCc1ccccc1)NC(Cc1c[nH]c2ccccc12)C(=O)Nc1ccccc1` (racemic): the inhibition in series [1] worked out at 55.3%.

With `O=C(CCc1ccccc1)NC(Cc1c[nH]c2ccccc12)C(=O)Nc1ccccc1F` (racemic), the inhibition in series [1] was determined as 74%.

Take `Cc1cccc(C)c1NC(=O)C(Cc1c[nH]c2ccccc12)NC(=O)CCc1ccccc1` (single isomer, unassigned; (+)): the inhibition entry in series [1] is “Active”.

Regarding `Cc1cccc(C)c1NC(=O)C(Cc1c[nH]c2ccccc12)NC(=O)CCc1ccccc1` (single isomer, unassigned; (-)), the inhibition entry in series [1] is “Active”.
